# Results reported in PMC3103189 (Journal of Medicinal Chemistry, 2011).
# Marks after values point to notes of the source that are not given here.
# Tests used:
# [1] = cited from earlier work
# [2] = system: S. aureus ATCC 13709 (Smith); assay: Mouse septicemia model, IV efficacy; type: in vivo; details: IV 1 h postchallenge, survival after 48 h
# [3] = for Clobs / Vzobs: Sprague−Dawley rats, 1 mg/kg IV and 10 mg/kg PO, sterile water
# [4] = system: S. aureus clinical isolates (n = 31); assay: MIC50/MIC90 analysis, clinical isolates; type: cell-based, Staphylococcus aureus; details: n = 31 clinical isolates
# [5] = system: S. pneumoniae clinical isolates (n = 19); assay: MIC50/MIC90 analysis, clinical isolates; type: cell-based, Streptococcus pneumoniae; details: n = 19 clinical isolates
# [6] = system: H. influenzae clinical isolates (n = 11); assay: MIC50/MIC90 analysis, clinical isolates; type: cell-based, Haemophilus influenzae; details: n = 11 clinical isolates
# [7] = system: E. coli clinical isolates (n = 20); assay: MIC50/MIC90 analysis, clinical isolates; type: cell-based, Escherichia coli; details: n = 20 clinical isolates
# [8] = system: E. coli S30 extract system (coupled transcription/translation); type: biochemical; details: relative to tetracycline
# [9] = system: panel of Gram-positive and Gram-negative bacteria; assay: MIC, summary statements over the panel; type: cell-based; details: read-out: MICs for the tetracycline-susceptible strains
# How it was run: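 Broth microdilution MIC in liquid medium following CLSI methods. Medium was cation-adjusted Mueller Hinton broth, prepared fresh and held at 4 °C before testing, with defibrinated horse blood added as appropriate. Runs were accepted when comparator antibiotics fell within recommended quality-control ranges for the appropriate ATCC quality-control strains.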
smiles,measurement,setting,value
CN(C)[C@@H]1C(O)=C(C(N)=O)C(=O)[C@@]2(O)C(O)=C3C(=O)c4c(O)cccc4[C@@](C)(O)[C@H]3C[C@@H]12 [tetracycline],oral bioavailability in humans,[1],50−70%
"CN(C)c1ncc(O)c2c1C[C@H]1C[C@H]3[C@H](N(C)C)C(O)=C(C(N)=O)C(=O)[C@@]3(O)C(O)=C1C2=O.Cl.Cl [20f, 6-Demethyl-6-deoxy-7-(dimethylamino)-8-azatetracycline Dihydrochloride]",S. aureus PD50,[2],<0.30 ^b mg/kg
same,Clobs,[3],15.3 mL/min/kg
same,Vzobs,[3],4.177 L/kg
same,MIC range S. aureus,[4],≤0.016−32 μg/mL
same,MIC range S. pneumoniae,[5],≤0.016−8 μg/mL
same,MIC range H. influenzae,[6],0.063−4 μg/mL
"CN(C)CC(C)(C)CNc1nc(Cl)c2c(c1O)C(=O)C1=C(O)[C@]3(O)C(=O)C(C(N)=O)=C(O)[C@@H](N(C)C)[C@@H]3C[C@@H]1C2.Cl [24l, 7-Chloro-6-demethyl-6-deoxy-9-[[3-(dimethylamino)-2,2-dimethylpropyl]amino]-8-azatetracycline Trihydrochloride]",fold lower clearance than the other three compounds,"[3]; Sprague-Dawley, rat, in vivo",5 fold
same,Clobs,[3],3.37 mL/min/kg
same,Vzobs,[3],1.256 L/kg
same,MIC range S. aureus,[4],0.063−4 μg/mL
same,MIC range S. pneumoniae,[5],≤0.016−0.063 μg/mL
same,MIC range H. influenzae,[6],0.25−2 μg/mL
same,MIC range E. coli,[7],0.5−8 μg/mL
"CN(C)[C@@H]1C(O)=C(C(N)=O)C(=O)[C@@]2(O)C(O)=C3C(=O)c4c(O)c(N)nc(Cl)c4C[C@H]3C[C@@H]12 [20j, 9-Amino-7-chloro-6-demethyl-6-deoxy-8-azatetracycline]",fold more potent than tetracycline in transcription/translation assay,[8],about 2 fold
"CN(C)[C@@H]1C(O)=C(C(N)=O)C(=O)[C@@]2(O)C(O)=C3C(=O)c4c(O)cncc4C[C@H]3C[C@@H]12.Cl.Cl [20a, 6-Demethyl-6-deoxy-8-azatetracycline Dihydrochloride]",MIC,[9],0.25 to 1 µg/mL
"CN(C)c1cc(NC(=O)CNC(C)(C)C)c(O)c2c1C[C@H]1C[C@H]3[C@H](N(C)C)C(O)=C(C(N)=O)C(=O)[C@@]3(O)C(O)=C1C2=O [tigecycline, reference compound]",Clobs,[3],15.5 mL/min/kg
same,Vzobs,[3],6.119 L/kg
same,MIC range S. aureus,[4],≤0.016−1 μg/mL
same,MIC range H. influenzae,[6],0.25−1 μg/mL
same,MIC range E. coli,[7],0.125−2 μg/mL
"CN(C)[C@@H]1C(O)=C(C(N)=O)C(=O)[C@@]2(O)C(O)=C3C(=O)c4c(O)c(N)nc(F)c4C[C@H]3C[C@@H]12.Cl.Cl [20k, 9-Amino-6-demethyl-6-deoxy-7-fluoro-8-azatetracycline Dihydrochloride]",fold more potent than tetracycline in transcription/translation assay,[8],about 2 fold
